Assay results: ChEMBL document CHEMBL4513216, “Probing the Open Global Health Chemical Diversity Library for Multistage-Active Starting Points for Next-Generation Antimalarials” (ACS Infect Dis, 2020)

assay: Toxicity liver stage against HepG2, at 10uM; assay type: cell-based; design: test concentration 10 uM, cell line HepG2-A16-CD81EGFP; details: human, HepG2-A16-CD81EGFP cells; read-out: INHIBITION
Outline: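 Uninfected HepG2-A16-CD81EGFP cells, 3 × 10^3 per well, 1536-well, plated on prespotted compound at 10 μM final, parasite-free screening media added to match infected plates; puromycin 10 μM positive, DMSO 0.5% negative; run in parallel with 48 h PbLuc assay at 37 °C, 5% CO2; viability by CellTiter-Glo luminescence, normalized to controls.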

Q: Which cytotoxicity at 10 µM does the source give for `CCCC(O)CN1CC(C)(C)CN(C(=O)CCc2ccccc2)CC1=O` (stereo not given) here?
A: -15.4%

Q: With `CSCC[C@H](NC(=O)N1CCC(Cc2ccccc2)CC1)C(=O)O` as the compound, how does the cytotoxicity at 10 µM read?
A: -1.55%

Q: For `O=C1CC(c2cccnc2)c2c(c(C(=O)O)cn2-c2ccc(Cl)cc2)N1` (stereo not given), which cytotoxicity at 10 µM is on record?
A: -0.462%

Q: For `COC(=O)CNC(=O)c1sccc1N(C)S(=O)(=O)c1ccc(Cl)cc1`, which cytotoxicity at 10 µM is on record?
A: -15.4%

Q: Which cytotoxicity at 10 µM does the source give for `O=C(c1ccccc1F)N1CC(c2nc(-c3ccc[nH]c3=O)no2)C1` here?
A: 2.21%

Q: Which cytotoxicity at 10 µM does the source give for `O=C(c1ccco1)N1CCC(CSCc2ccco2)CC1` here?
A: -6.49%

Q: For `CN(C)C(=O)Cc1ccc(NC(=O)c2cn(C)nn2)cc1`, which cytotoxicity at 10 µM is on record?
A: -5.27%

Q: For `C[C@H]1C[C@@H]2CCN(Cc3nccs3)C[C@H]2O1`, which cytotoxicity at 10 µM is on record?
A: -3%

Q: With `CCN1CC[C@]2(CN(C(=O)C3CCOCC3)C[C@H]2c2ccccc2)C1=O` as the compound, how does the cytotoxicity at 10 µM read?
A: 8.58%

Q: For `O=S(=O)(C1CC1)N1CCn2c(Cn3cncn3)cnc2C1`, which cytotoxicity at 10 µM is on record?
A: 12.2%

Q: For `COCCN1C(=O)C2(CCC(C(=O)Nc3ccc(F)cc3)CC2)N=C1C` (stereo not given), which cytotoxicity at 10 µM is on record?
A: 9.7%

Q: Which cytotoxicity at 10 µM does the source give for `c1ccc(CNCC2Cn3nncc3CO2)nc1` (stereo not given) here?
A: 4.93%

Q: With `CCOCC1CC2(CCN(C(=O)C3CC=CC3)CC2)CO1` (stereo not given) as the compound, how does the cytotoxicity at 10 µM read?
A: 1.5%

Q: For `CN(C)c1nc(N2CCCC2)nc2c1CCN(C(=O)c1ccoc1)CC2`, which cytotoxicity at 10 µM is on record?
A: 14.9%

Q: For `CC(=O)N1CC[C@H]2C(=O)N(c3ccsc3)CCO[C@H]2C1`, which cytotoxicity at 10 µM is on record?
A: 4.47%

Q: With `COCCC1COC2(CCN(C(C)=O)CC2)C1` (stereo not given) as the compound, how does the cytotoxicity at 10 µM read?
A: 8.19%

Q: For `Cc1cc(C(=O)N2CCc3c(CN(C)C(C)C)n[nH]c3C2)[nH]n1`, which cytotoxicity at 10 µM is on record?
A: -133%

Q: For `O=C(NCc1ccccc1)c1nn(C2CCS(=O)(=O)C2)c2c1CCCC2` (stereo not given), which cytotoxicity at 10 µM is on record?
A: 5.92%

Q: With `CC(C)OCCCNC(=O)c1c(-n2cnnn2)sc2c1CCCC2` as the compound, how does the cytotoxicity at 10 µM read?
A: 11.9%

Q: Which cytotoxicity at 10 µM does the source give for `O=C(CCO)N1CCOC2(CCCN(C(=O)c3ccco3)C2)C1` (stereo not given) here?
A: -11.7%

Q: Which cytotoxicity at 10 µM does the source give for `Cc1nc(N2CCCC2)ncc1-c1cc(O)nc(N2CCN(C)CC2)n1` here?
A: 2.6%

Q: For `CC(C)S(=O)(=O)N1CCN(C(=O)c2cnn(C)c2Cl)CC1`, which cytotoxicity at 10 µM is on record?
A: 1.6%

Q: Which cytotoxicity at 10 µM does the source give for `CNc1cccc(CC2COCCN(C(=O)c3cccnc3)C2)n1` (stereo not given) here?
A: -1.99%

Q: With `c1cncc(CN2CCC(c3ccnc4nccn34)C2)c1` (stereo not given) as the compound, how does the cytotoxicity at 10 µM read?
A: 5.78%

Q: With `COCC(=O)N1CCC(c2cc3nc(C)cc(C(F)(F)F)n3n2)CC1` as the compound, how does the cytotoxicity at 10 µM read?
A: 4.49%

Q: Which cytotoxicity at 10 µM does the source give for `CC(C)N1C(=O)CO[C@H]2CCN(C(=O)c3ccc4c(c3)CCC4)CC[C@@H]21` here?
A: 3.79%

Q: Which cytotoxicity at 10 µM does the source give for `CC(C)CN1CCCC(c2nc(O)c3cc(F)ccc3n2)C1` (stereo not given) here?
A: 10.3%

Q: With `CN(Cc1nnc(C2CC2)o1)Cc1ccccc1N1CCOCC1` as the compound, how does the cytotoxicity at 10 µM read?
A: -7.83%

Q: With `CN1CCC(NC(=O)c2cc(Br)cc(Cl)c2O)C1=O` (stereo not given) as the compound, how does the cytotoxicity at 10 µM read?
A: -5.79%

Q: With `CS(=O)(=O)N1CCCC(C(=O)N2CCOc3ccccc32)C1` (stereo not given) as the compound, how does the cytotoxicity at 10 µM read?
A: 0.421%

Q: With `CC(C)(O)CN1CCN(C(=O)c2cccn2Cc2ccccc2)CC1` as the compound, how does the cytotoxicity at 10 µM read?
A: -3.88%

Q: For `Cc1ccc(CNC(CN2CCN(C)CC2)c2ccccc2)cc1C` (stereo not given), which cytotoxicity at 10 µM is on record?
A: -7.49%

Q: Which cytotoxicity at 10 µM does the source give for `CCc1ncc2c(n1)CN(Cc1ncc(C(C)(C)C)o1)CC2` here?
A: -15.9%

Q: Which cytotoxicity at 10 µM does the source give for `CCN(CC)C(=O)Nc1cccc(Oc2ccccn2)c1` here?
A: 8.12%

Q: Which cytotoxicity at 10 µM does the source give for `COCCOCC(=O)Nc1ccccc1F` here?
A: 14.7%

Q: Which cytotoxicity at 10 µM does the source give for `CC(C)Cc1nc(CSC2CCCN(c3cnn(C)c3)C2=O)no1` (stereo not given) here?
A: 17.7%

Q: Which cytotoxicity at 10 µM does the source give for `CN(C)CCn1ccc2cc(NC(=O)NCc3ccon3)ccc21` here?
A: -2.51%

Q: For `N#Cc1ccc(CNc2ncc(C#N)cc2Cl)cc1`, which cytotoxicity at 10 µM is on record?
A: 17.7%

Q: Which cytotoxicity at 10 µM does the source give for `CN1CCN(c2cccc(Cl)c2CNCCS(C)(=O)=O)CC1` here?
A: -0.641%

Q: With `Cc1ccc(S(=O)(=O)NC(=O)C2(c3ccc(F)cc3)CCC2)c(C)c1` as the compound, how does the cytotoxicity at 10 µM read?
A: -1.09%

Q: With `O=C(CN(CC(O)c1ccc(F)cc1)C1CC1)Nc1cccnc1` (stereo not given) as the compound, how does the cytotoxicity at 10 µM read?
A: -4.19%

Q: With `Cc1cc(N2CCc3c(ncn3C)C2)n2nc(C(F)(F)F)nc2n1` as the compound, how does the cytotoxicity at 10 µM read?
A: 4.11%

Q: With `CCS(=O)(=O)NC(CCSC)C(=O)Nc1ccccc1C` (stereo not given) as the compound, how does the cytotoxicity at 10 µM read?
A: 1.06%

Q: Which cytotoxicity at 10 µM does the source give for `CN(C)CCC1CCN(c2cc(N3CCCC3CO)ncn2)CC1` (stereo not given) here?
A: -6.27%

Q: For `O=C(NCc1nccs1)N1CCOC(c2ccccc2Cl)C1` (stereo not given), which cytotoxicity at 10 µM is on record?
A: -3.67%

Q: For `Cc1cc(C(N)=O)ccc1NC(=O)c1nc(N2CCCC2)ncc1Cl`, which cytotoxicity at 10 µM is on record?
A: -8.94%

Q: With `Cc1ccc(-n2nnc(CC(=O)N3CCOCC3)c2C)cc1` as the compound, how does the cytotoxicity at 10 µM read?
A: -12.9%

Q: Which cytotoxicity at 10 µM does the source give for `COc1ccc(Cn2cc(C(=O)N(C)Cc3ccon3)nn2)cc1` here?
A: 5.61%

Q: With `N#Cc1ccccc1C(=O)N1C[C@@H](CN2CCCCC2)[C@@H](CO)C1` as the compound, how does the cytotoxicity at 10 µM read?
A: -0.165%

Q: Which cytotoxicity at 10 µM does the source give for `Cc1cccc(-c2nc(N)nc3c2CN(C(=O)c2ccncn2)C3C)c1` (stereo not given) here?
A: 4.65%

Q: With `Cc1ccc(CN2CCN(c3ncnc4[nH]cnc34)CC2CCO)cc1` (stereo not given) as the compound, how does the cytotoxicity at 10 µM read?
A: 28%

Q: For `O=C(c1ccc(S(=O)(=O)NC2CCC2)cc1)N1CC[C@H]2CNC[C@H]21`, which cytotoxicity at 10 µM is on record?
A: -13.5%

Q: Which cytotoxicity at 10 µM does the source give for `C=C(C)COc1ccccc1NC(=O)NC1CCOCC1` here?
A: 4.67%

Q: For `COCC(=O)N1CCC(c2nccn2CC2CC2)CC1`, which cytotoxicity at 10 µM is on record?
A: -14.6%

Q: Which cytotoxicity at 10 µM does the source give for `Cc1cc(C)c2nc(CN3CC[C@@H](O)C3)cc(O)c2c1` here?
A: -6.23%

Q: For `Cc1ccc2c(ccn2CCC(=O)O)c1`, which cytotoxicity at 10 µM is on record?
A: -3.69%

Q: Which cytotoxicity at 10 µM does the source give for `NC(=O)c1cccc(OCC(=O)NS(=O)(=O)c2ccc3c(c2)CCC3)c1` here?
A: -6.22%

Q: For `Cc1noc(C)c1CNC(=O)N1CCC(Cc2cnn(C)c2)C1` (stereo not given), which cytotoxicity at 10 µM is on record?
A: -8.66%

Q: With `COc1c(C2CCCN2Cc2csc(C(C)C)n2)c(C)nn1C` (stereo not given) as the compound, how does the cytotoxicity at 10 µM read?
A: -1.53%

Q: For `Cc1nc(CN2CCCN(CCOc3cccc(C#N)c3)CC2)no1`, which cytotoxicity at 10 µM is on record?
A: -5.85%

Q: Which cytotoxicity at 10 µM does the source give for `CC(C)c1noc(C(C)N2CCN(CCO)CC2)n1` (stereo not given) here?
A: -2.26%

Q: With `O=C1NCc2ccc(NC(=O)C3CCCN3c3nccs3)cc21` (stereo not given) as the compound, how does the cytotoxicity at 10 µM read?
A: -6.02%

Q: With `Cc1cc(C)c(CNC(=O)C2CCCN(c3cnccn3)C2)c(=O)[nH]1` (stereo not given) as the compound, how does the cytotoxicity at 10 µM read?
A: -13.7%

Q: With `CN(Cc1ccc(F)cc1)C(=O)CN1CCOC(Cn2cncn2)C1` (stereo not given) as the compound, how does the cytotoxicity at 10 µM read?
A: -4.07%

Q: For `CC(C)(C)n1ncc2c1CCCC2NCc1cccc2c1OCO2` (stereo not given), which cytotoxicity at 10 µM is on record?
A: 3.37%

Q: For `CCN1CCN(CC(C)(O)c2cccc(C(F)(F)F)c2)CC1` (stereo not given), which cytotoxicity at 10 µM is on record?
A: -11.4%

Q: Which cytotoxicity at 10 µM does the source give for `Cn1ccc(CN2CCC(CCc3ccc(O)cc3)CC2)cc1=O` here?
A: 1.2%

Q: For `Cc1noc(CN2Cc3ccccc3CC2c2nnc(C)o2)n1` (stereo not given), which cytotoxicity at 10 µM is on record?
A: -4.62%

Q: With `Cc1cccc(N2CCCC3(C2)CN(S(=O)(=O)C2CC2)CCO3)c1` (stereo not given) as the compound, how does the cytotoxicity at 10 µM read?
A: 11%

Q: Which cytotoxicity at 10 µM does the source give for `COCCN(C)C[C@@H]1CCC[C@@H]2CN(Cc3ccc(OC)nc3)C[C@@H]21` here?
A: 8.13%

Q: Which cytotoxicity at 10 µM does the source give for `Cc1nn(C)c(N(C)C)c1CNC1CCc2c(Cl)cccc21` (stereo not given) here?
A: -7.07%

Q: For `Cn1nccc1-c1ncc2c(c1C(=O)O)CCN(Cc1ccncc1)C2`, which cytotoxicity at 10 µM is on record?
A: 6.1%

Q: For `Cn1cc(CN2CCC3(CC2)C(=O)Nc2ccccc23)cn1`, which cytotoxicity at 10 µM is on record?
A: 0.134%

Q: For `COCC(=O)N1CCCn2c(CN3CCCCC3)nnc2C1`, which cytotoxicity at 10 µM is on record?
A: -15.8%

Q: Which cytotoxicity at 10 µM does the source give for `O=C(N1CCCC1)N1CC[C@H]2[C@H]1CCN2c1ncccn1` here?
A: -1.19%

Q: With `CCOCc1cnc2n1CCN(Cc1scnc1C)C2C` (stereo not given) as the compound, how does the cytotoxicity at 10 µM read?
A: 8.85%

Q: Which cytotoxicity at 10 µM does the source give for `O=C(CC1CC1)N1C[C@@H]2CCN(c3cccnc3)C[C@@H]2C1` here?
A: 4.62%

Q: Which cytotoxicity at 10 µM does the source give for `CCN1C(=O)[C@H]2CN(CC(C)C)C[C@H]2C12CCN(S(C)(=O)=O)CC2` here?
A: 10.3%

Q: Which cytotoxicity at 10 µM does the source give for `c1ccc(CN2CCOC3(COCCN(c4ncccn4)C3)C2)nc1` (stereo not given) here?
A: 8.28%

Q: With `CN(C)C(=O)[C@H]1C[C@H]2CN(S(=O)(=O)Cc3ccccc3)C[C@@H]1O2` as the compound, how does the cytotoxicity at 10 µM read?
A: 4.81%
